The test system of one data set is Plasmodium falciparum. Nature of the data set: Antimalarial activity against chloroquine and pyrimethamine resistant Plasmodium falciparum K1. The format is functional, organism-based. In a few lines:
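IC50 was determined in vitro against the chloroquine- and pyrimethamine-resistant P. falciparum K1 strain. Values are the mean of two independent assays.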

The next data set concerns L6. The data set can be described thus: Cytotoxicity against rat L6 cells. The format is cell-based. In a few lines:
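Cytotoxicity was tested against L-6 rat myoblasts, with IC50 determined. Values are the mean of two independent assays.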

Data set [1] can be described thus: Selectivity index, ratio of IC50 for rat L6 cells to IC50 for Plasmodium falciparum K1. In kind it is toxicity, cell-based. Particulars: read-out: Ratio IC50. The method in brief:
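Selectivity index is IC50 against L-6 cells divided by IC50 against chloroquine/pyrimethamine-resistant P. falciparum K1. Each IC50 is the mean of two independent assays.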

For data set [2], the system named is Plasmodium berghei. The data set can be described thus: Antimalarial activity against Plasmodium berghei NK-65 infected in ICR mouse assessed as inhibition of parasitemia at 100 mg/kg, po administered as single dose on day 1 measured on day 4. The format is functional. The method in brief:
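Compound was formulated at 100 mg/kg in 5% glucose/10% ethanol or in 7% Tween 80/3% ethanol. The suspension was given as a single oral dose on day 1 to female ICR mice infected with P. berghei NK-65. Parasitemia was determined on day 4 after infection. Treated-group mean is expressed as percent difference from the control-group mean.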

The subject of data set [3] is Plasmodium berghei. Nature of the data set: Antimalarial activity against Plasmodium berghei NK-65 infected in ICR mouse assessed as survival days at 100 mg/kg, po administered as single dose (reference value: 6 days). The format is functional. In a few lines:
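Female ICR mice infected with P. berghei NK-65 received a single oral dose of 100 mg/kg on day 1. The compound was given as a suspension in 5% glucose/10% ethanol or in 7% Tween 80/3% ethanol. Parasitemia was read on day 4 as percent reduction relative to untreated controls, and mean survival days were recorded.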

By IC50 is commonly meant the concentration that inhibits the measured activity by half. Lower therefore signals greater potency. What is called inhibition in vivo is the drop in the measured response relative to a control, in per cent. With `CCN(CC)c1ccc2nc3c4ccccc4/c(=N/c4nc5ccc(OC)cc5s4)cc-3oc2c1`, the IC50 in the data set with Plasmodium falciparum amounted to 112 nM; in the data set on L6, 168000 nM. The selectivity ratio in data set [1] amounted to 1490. For the same compound, the inhibition in vivo at 100 mg/kg in the data set with Plasmodium berghei [2] was found to be 11.4%. Moreover, in the data set on Plasmodium berghei [3], the MSD is 6.3 days.
The like results for `CCN(CC)c1ccc2nc3c4ccccc4/c(=N\c4cccnc4)cc-3oc2c1` were, in that order, 23 nM, 117000 nM, 5090, 62.7% and 10 days.
Take `CCN(CC)CCCC(C)Nc1ccnc2cc(Cl)ccc12` (stereo not given) [CHLOROQUINE]: the inhibition in vivo at 100 mg/kg with Plasmodium berghei [2] was above 99.9%. Also, the MSD with Plasmodium berghei [3] stood at 12.6 days.
As for `CCN(CC)c1ccc2nc3c4ccccc4/c(=N\c4ccccn4)cc-3oc2c1`, the IC50 with Plasmodium falciparum was determined as 15 nM; in the data set on L6 it was 15800 nM. The selectivity ratio in data set [1] is 1050. For the same compound, in the data set with Plasmodium berghei [2], the inhibition in vivo at 100 mg/kg is above 99.9%. The MSD with Plasmodium berghei [3] worked out at 8.3 days.
The matching figures for `CCN(CC)c1cc(C)c2nc3c4ccccc4/c(=N/c4ccncc4)cc-3oc2c1.Cl.Cl`: 180 nM, 86600 nM, 481, 99.7% and 13 days.
As for `CCN(CC)c1ccc2nc3c4ccccc4/c(=N\c4ncc(Cl)cc4Cl)cc-3oc2c1`, the concentration for half-maximal inhibition (IC50) came out at 63 nM with Plasmodium falciparum and 180000 nM in the data set on L6. The selectivity ratio in data set [1] stood at 2860. Besides, the inhibition in vivo at 100 mg/kg with Plasmodium berghei [2] was 14.7%. Moreover, the MSD in the data set with Plasmodium berghei [3] came out at 6.3 days.
`CC[N+](CC)=c1ccc2nc3c(cc(N)c4ccccc43)oc-2c1.[Cl-]` [NILE BLUE HYDROCHLORIDE]: the IC50 with Plasmodium falciparum worked out at 15.6 nM; in the data set on L6, 43100 nM. Moreover, in data set [1], the selectivity ratio came out at 2760. The inhibition in vivo at 100 mg/kg with Plasmodium berghei [2] worked out at 15%. In addition, in the data set on Plasmodium berghei [3], the MSD came to 6.6 days.
The matching figures for `CCN(CC)c1ccc2nc3c4ccccc4c(=O)cc-3oc2c1` [NILE RED]: 868 nM, 65900 nM, 76, 15% and 6.3 days.
The matching figures for `CCN(CC)c1ccc2nc3c4ccccc4/c(=N/c4ccc(C)cc4)cc-3oc2c1.Cl`: 232 nM, 123000 nM, 531, 0% and 6.3 days.
The matching figures for `CCN(CC)c1ccc2nc3c4ccccc4/c(=N\c4ncccn4)cc-3oc2c1`: 5 nM, 13600 nM, 2730, 3.3% and 6.3 days.
Regarding `CCN(CC)c1ccc2nc3c4ccccc4/c(=N\c4ccc5ccccc5n4)cc-3oc2c1`, the IC50 in the data set with Plasmodium falciparum was 27 nM; in the data set on L6, 67900 nM. The selectivity ratio in data set [1] was determined as 2520. Also, in the data set with Plasmodium berghei [2], the inhibition in vivo at 100 mg/kg was found to be 81%. The MSD in the data set on Plasmodium berghei [3] was 10.3 days.
The like results for `CCN(CCNS(C)(=O)=O)c1cc(C)c2nc3c4ccccc4/c(=N/c4ccncc4)cc-3oc2c1.Cl.Cl` were, in that order, 17 nM, 14800 nM, 887, above 99.9% and 15.7 days.
The like results for `CCN(CC)c1ccc2nc3c4ccccc4/c(=N/c4cc[n+](C)cc4)cc-3oc2c1.[I-]` were, in that order, 9 nM, 1560 nM, 174, 22% and 6.6 days.
The matching figures for `CCN(CC)c1ccc2nc3c4ccc(Br)cc4/c(=N/c4ccccn4)cc-3oc2c1`: 38 nM, above 190000 nM, above 5010, 12.7% and 6.3 days.
In the case of `CCN(CC)c1ccc2nc3c4ccccc4/c(=N/c4ccccc4)cc-3oc2c1.Cl`, the IC50 in the data set with Plasmodium falciparum is 191 nM; with L6, 165000 nM. For the same compound, in data set [1], the selectivity ratio turned out to be 863. Moreover, the inhibition in vivo at 100 mg/kg in the data set on Plasmodium berghei [2] turned out to be 0%. Moreover, the MSD with Plasmodium berghei [3] turned out to be 6.3 days.
For `c1ccc2/c(=N/c3ccncc3)cc3oc4cc(N5CCOCC5)ccc4nc-3c2c1`, the IC50 in the data set with Plasmodium falciparum turned out to be 29 nM; in the data set on L6, 96900 nM. In addition, the selectivity ratio in data set [1] is 3340. Also, the inhibition in vivo at 100 mg/kg in the data set on Plasmodium berghei [2] turned out to be 97.9%. For the same compound, the MSD in the data set with Plasmodium berghei [3] was 7.3 days.
Turning to `CCCCN(CCCC)c1ccc2nc3c4ccccc4/c(=N/c4ccncc4)cc-3oc2c1.Cl.Cl`, the IC50 turned out to be 195 nM in the data set with Plasmodium falciparum and 63800 nM with L6. For the same compound, the selectivity ratio in data set [1] worked out at 327. Also, the inhibition in vivo at 100 mg/kg in the data set on Plasmodium berghei [2] was 5.6%. Also, the MSD in the data set on Plasmodium berghei [3] came to 6.3 days.
The matching figures for `CN(C)c1ccc2nc3c4ccccc4/c(=N/c4ccncc4)cc-3oc2c1`: 8.1 nM, 165000 nM, 20400, above 99.9% and 10 days.
Turning to `CCN(CC)c1ccc2nc3c4ccc(Br)cc4/c(=N/c4ccncc4)cc-3oc2c1`, the IC50 was 11 nM in the data set with Plasmodium falciparum and above 190000 nM with L6. Moreover, the selectivity ratio in data set [1] was above 17300. Moreover, the inhibition in vivo at 100 mg/kg in the data set on Plasmodium berghei [2] is 14.2%. For the same compound, the MSD in the data set with Plasmodium berghei [3] amounted to 6.6 days.
Take `CC[N+](CC)=c1ccc2nc3c(ccc4ccccc43)oc-2c1`: the IC50 with Plasmodium falciparum was found to be 606 nM; in the data set with L6 it was 3820 nM. For the same compound, the selectivity ratio in data set [1] is 6.3.
For the compound `CCCN(CCC)c1ccc2nc3c4ccccc4/c(=N/c4ccncc4)cc-3oc2c1.Cl.Cl`, the IC50 with Plasmodium falciparum worked out at 50 nM; in the data set on L6, 67100 nM. Further, in data set [1], the selectivity ratio was determined as 1340. Moreover, the inhibition in vivo at 100 mg/kg with Plasmodium berghei [2] turned out to be 15.3%. Besides, the MSD in the data set with Plasmodium berghei [3] is 6.3 days.
`CCN(CC)c1ccc2nc3c4ccccc4/c(=N/c4cc[n+](Cc5ccccc5)cc4)cc-3oc2c1.[Cl-]`: the results for the IC50 in the data set with Plasmodium falciparum and with L6 were 24 nM and 750 nM, respectively. The selectivity ratio in data set [1] was 31. The inhibition in vivo at 100 mg/kg in the data set on Plasmodium berghei [2] came out at 39%. The MSD in the data set on Plasmodium berghei [3] came to 7.3 days.

For the origin of these results see ChEMBL document CHEMBL1777756, “Discovery of Novel Benzo[a]phenoxazine SSJ-183 as a Drug Candidate for Malaria” (ACS Med Chem Lett, 2010).
